# Reference: ChEMBL document CHEMBL1122572, “Improved synthesis and antitumor evaluation of 5,8-dideazaisofolic acid and closely related analogues” (J Med Chem, 1984)
# System: HT-29
# Assay: In vitro inhibition of growth of the human gastrointestinal adenocarcinoma cells HT-29
# Type: functional, cell-based
# Conditions: not given
# In short: (§1)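 Monodispersed growing cells (0.7-1 × 10^5 in 1 mL medium) were added to wells already holding 0–50 μL of drug solution. Drug was dissolved fresh in 0.1 M NaOH and diluted with pH 7.0 phosphate buffer. Cells were incubated 72–96 h at 37 °C in humidified 8% CO₂, trypsinized and counted on a Coulter counter. IC50 was the concentration giving 50% growth inhibition versus untreated controls.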
row,Structure (SMILES),IC50 [µM]
1,Nc1nc(O)c2cc(N(C=O)Cc3ccc(C(=O)NC(CCC(=O)O)C(=O)O)cc3)ccc2n1 (centres undefined),100
2,CN(Cc1ccc(C(=O)NC(CCC(=O)O)C(=O)O)cc1)c1ccc2nc(N)nc(O)c2c1 (centres undefined),3.2
3,CN(Cc1cnc2nc(N)nc(N)c2n1)c1ccc(C(=O)N[C@@H](CCC(=O)O)C(=O)O)cc1 [METHOTREXATE],0.018
4,Nc1nc(N)c2cc(NCc3ccc(C(=O)NC(CCC(=O)O)C(=O)O)cc3)ccc2n1 (centres undefined),0.2
5,Cc1c(NCc2ccc(C(=O)NC(CCC(=O)O)C(=O)O)cc2)ccc2nc(N)nc(O)c12 (centres undefined),1.1
6,Cc1c(N(C)Cc2ccc(C(=O)NC(CCC(=O)O)C(=O)O)cc2)ccc2nc(N)nc(O)c12 (centres undefined),2.7
7,Nc1nc(=O)c2cc(NCc3ccc(C(=O)N[C@H](CCC(=O)O)C(=O)O)cc3)ccc2[nH]1,> 300

# System: not listed separately
# Assay: In vitro inhibition of growth of the human gastrointestinal adenocarcinoma cells HaTu80
# Type: functional
# Conditions: not given
# In short: as §1
row,Structure (SMILES),IC50 [µM]
1,Nc1nc(=O)c2cc(NCc3ccc(C(=O)NC(CCC(=O)O)C(=O)O)cc3)ccc2[nH]1 (stereo in doubt; form 1),4.5

# Same assay, conditions: Homo sapiens
row,Structure (SMILES),IC50 [µM]
1,Nc1nc(O)c2cc(N(C=O)Cc3ccc(C(=O)NC(CCC(=O)O)C(=O)O)cc3)ccc2n1 (centres undefined),95
2,CN(Cc1ccc(C(=O)NC(CCC(=O)O)C(=O)O)cc1)c1ccc2nc(N)nc(O)c2c1 (centres undefined),4.8
3,CN(Cc1cnc2nc(N)nc(N)c2n1)c1ccc(C(=O)N[C@@H](CCC(=O)O)C(=O)O)cc1 [METHOTREXATE],0.009
4,Nc1nc(N)c2cc(NCc3ccc(C(=O)NC(CCC(=O)O)C(=O)O)cc3)ccc2n1 (centres undefined),0.15
5,Cc1c(NCc2ccc(C(=O)NC(CCC(=O)O)C(=O)O)cc2)ccc2nc(N)nc(O)c12 (centres undefined),4
6,Cc1c(N(C)Cc2ccc(C(=O)NC(CCC(=O)O)C(=O)O)cc2)ccc2nc(N)nc(O)c12 (centres undefined),3.6
7,Nc1nc(=O)c2cc(NCc3ccc(C(=O)N[C@H](CCC(=O)O)C(=O)O)cc3)ccc2[nH]1,> 300

# System: SW480
# Assay: In vitro inhibition of growth of the human gastrointestinal adenocarcinoma cells SW480
# Type: functional, cell-based
# Conditions: not given
# In short: as §1
row,Structure (SMILES),IC50 [µM]
1,Nc1nc(O)c2cc(N(C=O)Cc3ccc(C(=O)NC(CCC(=O)O)C(=O)O)cc3)ccc2n1 (centres undefined),150
2,CN(Cc1ccc(C(=O)NC(CCC(=O)O)C(=O)O)cc1)c1ccc2nc(N)nc(O)c2c1 (centres undefined),5
3,CN(Cc1cnc2nc(N)nc(N)c2n1)c1ccc(C(=O)N[C@@H](CCC(=O)O)C(=O)O)cc1 [METHOTREXATE],0.015
4,Nc1nc(N)c2cc(NCc3ccc(C(=O)NC(CCC(=O)O)C(=O)O)cc3)ccc2n1 (centres undefined),0.2
5,Cc1c(NCc2ccc(C(=O)NC(CCC(=O)O)C(=O)O)cc2)ccc2nc(N)nc(O)c12 (centres undefined),10
6,Cc1c(N(C)Cc2ccc(C(=O)NC(CCC(=O)O)C(=O)O)cc2)ccc2nc(N)nc(O)c12 (centres undefined),4.8
7,Nc1nc(=O)c2cc(NCc3ccc(C(=O)N[C@H](CCC(=O)O)C(=O)O)cc3)ccc2[nH]1,> 300

# System: WiDr
# Assay: In vitro inhibition of growth of the human gastrointestinal adenocarcinoma cells WIDR
# Type: functional, cell-based
# Conditions: not given
# In short: as §1
row,Structure (SMILES),IC50 [µM]
1,Nc1nc(O)c2cc(N(C=O)Cc3ccc(C(=O)NC(CCC(=O)O)C(=O)O)cc3)ccc2n1 (centres undefined),195
2,CN(Cc1ccc(C(=O)NC(CCC(=O)O)C(=O)O)cc1)c1ccc2nc(N)nc(O)c2c1 (centres undefined),6.3
3,CN(Cc1cnc2nc(N)nc(N)c2n1)c1ccc(C(=O)N[C@@H](CCC(=O)O)C(=O)O)cc1 [METHOTREXATE],0.025
4,Nc1nc(N)c2cc(NCc3ccc(C(=O)NC(CCC(=O)O)C(=O)O)cc3)ccc2n1 (centres undefined),0.2
5,Cc1c(NCc2ccc(C(=O)NC(CCC(=O)O)C(=O)O)cc2)ccc2nc(N)nc(O)c12 (centres undefined),4
6,Cc1c(N(C)Cc2ccc(C(=O)NC(CCC(=O)O)C(=O)O)cc2)ccc2nc(N)nc(O)c12 (centres undefined),4.8
7,Nc1nc(=O)c2cc(NCc3ccc(C(=O)N[C@H](CCC(=O)O)C(=O)O)cc3)ccc2[nH]1,> 300
